Results reported in ChEMBL document CHEMBL1125629, “Beta-substituted beta-phenylpropionyl chymotrypsins. Structural and stereochemical features in stable acyl enzymes” (J Med Chem, 1991).

How the values were obtained:
[1] = Deacylation rate constant(Kd fast) was determined by proflavin displacement assay
How it was run: (§1)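 Proflavin displacement: ester 90 μM (from DMSO) added to α-chymotrypsin 90 μM and proflavin 9 μM (final) in 0.1 M phosphate pH 7.2 at 25 °C. Return of A466 was followed, and the slope of semilog absorbance versus time gave kd. Racemic esters gave biphasic curves yielding kd(fast) and kd(slow), and their ratio approximates deacylation enantioselectivity.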

[2] = Deacylation rate constant(Kd slow) was determined by proflavin displacement assay; how it was run: as §1
[3] = kd ratio measured as the kd(fast)/kd(slow) values; assay type: ADME; how it was run: as §1
[4] = Second order rate constant for acylation( ka/Ks); assay type: ADME
How it was run: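 Competitive substrate assay with α-chymotrypsin (25 nM, active-site titrated) in 0.1 M phosphate buffer pH 7.2, 25 °C. MeO-Suc-Ala-Ala-Pro-Phe pNA was at 128 μM with ester at 10–350 μM, DMSO present. A410 followed for up to 300 s, and k_obs came from semilog plots in triplicate. ka and KS were obtained from I0/k_obs versus I0 by Main's equation (KM 50 μM).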

[5] = Binding constant of the compound
[6] = Acylation rate constant was determined

Kd [1] | Kd [2] | Ratio [3] | Ratio [4] | Ks [5] | Ka [6] | Compound
0.15 s⁻¹ | 0.000583 s⁻¹ | 257 | – | – | – | N#CCC(CC(=O)Oc1ccc([N+](=O)[O-])cc1)c1ccccc1 (stereo not given)
– | 3.83e-05 s⁻¹ | – | – | – | – | C=C(C)C[C@H](CC(=O)O)c1ccccc1
– | – | – | 11000 M⁻¹ s⁻¹ | 91 µM | 58 min⁻¹ | CC(=O)C[C@@H](CC(=O)Oc1ccc(C#N)cc1)c1ccccc1
– | – | – | 2000 M⁻¹ s⁻¹ | 630 µM | 73 min⁻¹ | CC(=O)C[C@H](CC(=O)Oc1ccc(C#N)cc1)c1ccccc1
0.0025 s⁻¹ | 6e-05 s⁻¹ | 42 | – | – | – | CC(=O)CC(CC(=O)Oc1ccc([N+](=O)[O-])cc1)c1ccccc1 (stereo not given)
0.015 s⁻¹ | 8.3e-05 s⁻¹ | 180 | – | – | – | O=CCC(CC(=O)Oc1ccc([N+](=O)[O-])cc1)c1ccccc1 (stereo not given)
0.0016 s⁻¹ | 0.0016 s⁻¹ | – | – | – | – | CC(C)CC(CC(=O)Oc1ccc([N+](=O)[O-])cc1)c1ccccc1 (stereo not given)
0.00112 s⁻¹ | 0.00017 s⁻¹ | 7 | – | – | – | CC(=O)OC(CC(=O)Oc1ccc([N+](=O)[O-])cc1)c1ccccc1 (stereo not given)
0.0262 s⁻¹ | 0.00033 s⁻¹ | 785 | – | – | – | CC(=O)N[C@@H](CC(=O)Oc1ccc([N+](=O)[O-])cc1)c1ccccc1
0.0034 s⁻¹ | 0.0034 s⁻¹ | – | – | – | – | O=C1CC(c2ccccc2)CC(=O)O1
0.25 s⁻¹ | 0.25 s⁻¹ | – | – | – | – | O=C(CCc1ccccc1)Oc1ccc([N+](=O)[O-])cc1
0.039 s⁻¹ | 0.0008 s⁻¹ | 49 | – | – | – | COC(=O)CC(CC(=O)Oc1ccc([N+](=O)[O-])cc1)c1ccccc1 (stereo not given)
0.5 s⁻¹ | 0.000417 s⁻¹ | 1200 | – | – | – | O=C(CC(NC(=O)c1ccccc1)c1ccccc1)Oc1ccc([N+](=O)[O-])cc1 (stereo not given)
0.0725 s⁻¹ | 4.83e-05 s⁻¹ | 1500 | – | – | – | CCC(=O)NC(CC(=O)Oc1ccc([N+](=O)[O-])cc1)c1ccccc1 (stereo not given)
0.00287 s⁻¹ | – | 3 | – | – | – | C=C(C)C[C@@H](CC(=O)Oc1ccc([N+](=O)[O-])cc1)c1ccccc1
0.0597 s⁻¹ | 0.00065 s⁻¹ | 92 | – | – | – | O=CNC(CC(=O)Oc1ccc([N+](=O)[O-])cc1)c1ccccc1 (stereo not given)
– | 0.00112 s⁻¹ | 3 | – | – | – | C=C(C)C[C@H](CC(=O)Oc1ccc([N+](=O)[O-])cc1)c1ccccc1
0.000105 s⁻¹ | 0.000105 s⁻¹ | – | – | – | – | O=C(CC(NC(=O)C(F)(F)F)c1ccccc1)Oc1ccc([N+](=O)[O-])cc1 (stereo not given)
0.00257 s⁻¹ | 8.3e-05 s⁻¹ | 31 | – | – | – | NC(=O)CC(CC(=O)Oc1ccc([N+](=O)[O-])cc1)c1ccccc1 (stereo not given)
0.0027 s⁻¹ | 0.0027 s⁻¹ | – | – | – | – | C=C(C)CC(CC(=O)Oc1ccc([N+](=O)[O-])cc1)c1ccccc1 (stereo not given)
– | 4.83e-05 s⁻¹ | – | 12000 M⁻¹ s⁻¹ | 51 µM | 35 min⁻¹ | C=C1C[C@H](c2ccccc2)CC(=O)O1 (stereo in doubt; 1 (R))
0.00283 s⁻¹ | – | 59 | 38000 M⁻¹ s⁻¹ | 8 µM | 17 min⁻¹ | C=C1C[C@H](c2ccccc2)CC(=O)O1 (stereo in doubt; 1 (S))
